The target of data set [1] is T1, zebrafish HDAC10 (Danio rerio, UniProt F1QCV2).
T1 sequence (F1QCV2 1-675): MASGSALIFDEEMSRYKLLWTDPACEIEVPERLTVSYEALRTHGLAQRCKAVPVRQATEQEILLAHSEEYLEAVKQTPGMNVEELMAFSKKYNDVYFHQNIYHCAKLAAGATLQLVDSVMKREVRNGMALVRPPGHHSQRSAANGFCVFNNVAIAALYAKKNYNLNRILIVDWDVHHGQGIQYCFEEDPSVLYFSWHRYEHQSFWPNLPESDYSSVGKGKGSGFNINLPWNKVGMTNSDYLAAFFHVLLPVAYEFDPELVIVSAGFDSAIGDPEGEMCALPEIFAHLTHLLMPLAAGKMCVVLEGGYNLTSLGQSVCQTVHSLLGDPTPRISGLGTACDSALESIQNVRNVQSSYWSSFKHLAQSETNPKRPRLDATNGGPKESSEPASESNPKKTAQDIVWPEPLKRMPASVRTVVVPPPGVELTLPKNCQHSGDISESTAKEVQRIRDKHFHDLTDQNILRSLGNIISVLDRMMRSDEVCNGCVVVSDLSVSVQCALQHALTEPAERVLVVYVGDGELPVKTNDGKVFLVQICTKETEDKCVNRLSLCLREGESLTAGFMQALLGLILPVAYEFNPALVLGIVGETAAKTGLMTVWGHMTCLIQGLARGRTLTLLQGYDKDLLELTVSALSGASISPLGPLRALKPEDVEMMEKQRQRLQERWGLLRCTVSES
Nature of the data set: fixed-point N-acetylputrescine hydrolysis assay. The class given is biochemical. A digest of the protocol: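 N-acetylputrescine 800 μM added; quenched after 45–60 min with sodium bicarbonate plus dansyl chloride, 50 °C 1 h. Dansylated product quantified by LC-MS; IC50 from logistic nonlinear regression.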

Data set [2] can be described thus: stability in aqueous solution by mass spectrometry. The format is physicochemical.
The mark [3] stands for this setting: ratio of IC50 values against zebrafish HDAC10.

In general, IC50 refers to the concentration at which inhibition is half-maximal. In turn, `NCCCNCCCCCC(=O)C(F)(F)F` [compound 1, 7-[(3-aminopropyl)amino]-1,1,1-trifluoroheptan-2-one] gave an IC50 in data set [1] of 80 ± 10 nM. In data set [1] (setting [3]), the “fold greater inhibitory potency than methylketone 2 or methoxymethylketone 3” value is reported as “at least 29 fold”.

`CC(=O)CCCCCNCCCN` [compound 2, 7-[(3-aminopropyl)amino]heptan-2-one] showed a concentration for half-maximal inhibition (IC50) in data set [1] of 2300 ± 200 nM.

Compound `COCC(=O)CCCCCNCCCN` [compound 3, 7-[(3-aminopropyl)amino]-1-methoxyheptan-2-one] showed an IC50 in data set [1] of 35000 ± 100 nM.

In data set [1], `NCCCNCCCCCB(O)O` [compound 4, 5-[(3-aminopropyl)amino]pentylboronic acid] returned a half-maximal inhibitory concentration (IC50) of 400000 ± 70000 nM.

`NCCCNCCCCCS` [compound 6, 5-[(3-aminopropyl)amino]pentane-1-thiol] returned a half-maximal inhibitory concentration (IC50) in data set [1] of 370 ± 20 nM. The “stability in aqueous solution” value in data set [2] is “susceptible to oxidation and begins to forms a disulfide in aqueous solution”.

On to `CC(=O)SCCCCCNCCCN` [compound 7, S-{5-[(3-aminopropyl)amino]pentyl} thioacetate], for which, in data set [1], the half-inhibitory concentration (IC50) was determined as 30 ± 10 nM. For the same compound, in data set [1] (setting [3]), the “fold difference in potencies between inhibitors 7 and 6” value was found to be 12 fold. Also, the “stability in aqueous solution” value in data set [2] was “stable in aqueous solution”.

These data come from publication PMC6904438 (Biochemistry, 2019).
